Screening data from PubChem.
MrgX1 antagonist: antagonists of human MrgX1 receptor | AID 588676 | 310,000 tested, 1.3% active | B-score at 10 µM | MRGX1-HEK293 calcium flux, Fluo-4, BAM8-22 antagonism; hits give low values;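 active = calcium-response B-score plate-corrected more than 3 library SD below zero, starting fluorescence within 5 deviations, no agonist response on first addition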;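 note: peak minus trough fluorescence over baseline after final BAM8-22 challenge near maximal dose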
Target sequence (Q96LB2 whole entry, looked up): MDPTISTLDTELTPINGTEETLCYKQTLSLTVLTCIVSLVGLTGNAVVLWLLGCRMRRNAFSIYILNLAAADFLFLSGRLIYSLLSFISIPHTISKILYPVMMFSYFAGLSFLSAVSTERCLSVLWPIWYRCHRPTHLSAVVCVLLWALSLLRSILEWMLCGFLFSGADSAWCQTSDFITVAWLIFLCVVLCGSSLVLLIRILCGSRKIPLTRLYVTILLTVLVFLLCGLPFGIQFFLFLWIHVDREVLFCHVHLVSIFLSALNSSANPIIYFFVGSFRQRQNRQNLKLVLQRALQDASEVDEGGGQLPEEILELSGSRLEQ
RGS4 block: human RGS4 inhibition; P49798; HEK293 M3R/RGS4 inducible, Fluo-4 calcium flux; hits give high values; triggered by carbachol at its EC20; B-score at 10 µM; 310,000 tested, 0.45% active;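 active = B-score, a plate-corrected calcium signal, over three deviations above library mean, with baseline fluorescence within five deviations of library mean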;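 note: RGS4 expression induced by doxycycline in cells with stable M3 receptor; B-score is computed from the integrated fluorescence ratio over baseline after carbachol; higher B-score means a larger calcium signal and so more RGS4 inhibition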
Target sequence (P49798 whole entry, looked up): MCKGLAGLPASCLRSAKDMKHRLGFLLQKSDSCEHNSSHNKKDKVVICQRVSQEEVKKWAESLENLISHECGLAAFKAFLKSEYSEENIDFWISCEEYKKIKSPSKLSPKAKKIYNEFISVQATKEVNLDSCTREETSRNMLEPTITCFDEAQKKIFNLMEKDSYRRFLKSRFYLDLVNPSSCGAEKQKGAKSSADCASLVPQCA
RGS4 pot: RGS4 potentiation or activation | 310,000 tested, 0.92% active | B-score at 10 µM | HEK293 M3R/inducible RGS4, carbachol calcium flux Fluo4; hits give low values | AID 463111;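 active = B-score of the integrated calcium signal more than 4 SD below the library mean, with starting fluorescence not abnormally high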;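 note: negative B-score means reduced calcium response which marks RGS4 activation or potentiation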
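test system = M3R-expressing HEK293 line, RGS4 induced by doxycycline | probe or stimulus = carbachol at ECmax as muscarinic agonist stimulus | timing = dye loading 30 min 37 °C, buffer rest 30 min RT | signal = calcium dye Fluo4 fluorescence | evaluation = B score from integrated fluorescence ratio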
MrgX1 allo act: human MrgX1 positive allosteric modulation, primary screen; B-score at 10 µM; Q96LB2; 310,000 tested, 0.63% active; MrgX1-HEK293, Fluo-4 calcium flux, FDSS; hits give high values;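 active = plate-corrected calcium response at least 3 library SD above typical, normal starting fluorescence, not activating the receptor alone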;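 note: compound read alongside a low EC10 to EC30 dose of BAM8-22 agonist; peak minus trough fluorescence over baseline measured at the second addition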
MrgX1 agonist: activates human MrgX1 receptor signaling. 310,000 tested, 0.44% active. MrgX1-HEK293 cells, Fluo-4 calcium fluorescence, agonist mode; hits give high values. B-score at 10 µM;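 active = calcium response B-score plate-corrected fluorescence ratio at least 3 library SD, with starting fluorescence B-score inside 5 SD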
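Assay system: stable human MrgX1 HEK293 cell line. Quantity: 15,000 cells per well. Schedule: cells plated overnight, dye loaded 0.5 h 37 °C, 0.5 h room temperature. Detection: Fluo-4 NW calcium-flux fluorescence, kinetic read. Read-out basis: peak-minus-minimum fluorescence over baseline, converted to B scores. Control set: positive and negative control wells on each plate.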
PHOSPHO1 inh: blocks human PHOSPHO1 phosphatase activity; recombinant PHOSPHO1, absorbance phosphatase assay; inhibition, % at 13.3 µM; 290,000 tested, 1.1% active; AID 1565; in the data active = inhibition above about 60%
RGS4 inh valid: RGS4 inhibitor validation. HEK293 M3R/RGS4, carbachol calcium Fluo-4 fluorescence; carbachol added at its EC20; 0 = buffer wells, 100 = carbachol control. calcium response, % at 10 µM. 1,700 tested, 65% active. shares compounds with RGS4 block. AID 492999;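 active = duplicate-averaged calcium response above the buffer-only control mean plus 5 SD of those controls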;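 note: integrated fluorescence ratio F max minus min over baseline F0; higher response in RGS4-induced cells means RGS4 inhibition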
RGS4 uninduced: non-induced cell nonspecific activity of RGS4 inhibitors | activity (percent), % at 10 µM | HEK293 M3R non-induced, carbachol calcium Fluo-4; submaximal (EC20) carbachol stimulus; buffer wells 0%, carbachol control wells 100% | 1,900 tested, 20% active | shares compounds with RGS4 block; call rule not given here;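 note: RGS4 induction absent so cells express M3R without RGS4; higher means more calcium signal and flags a non-specific hit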
RGS4 inh ctr2: signal in non-induced cells without carbachol, RGS4 inhibitor counter-screen; shares compounds with RGS4 block; calcium response (agonist-mode artifact), % at 10 µM; HEK293 M3R/RGS4 non-induced, Fluo-4 calcium, no carbachol; normalised: buffer wells 0%, carbachol wells 100%; 1,900 tested, 22% active;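 active = duplicate-averaged calcium rise in uninduced cells above buffer wells' mean plus 5 SD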
* = called active by the depositor; i = inactive; · = not tested or not shown. Only some compounds are listed: those with a hit (about 4.5% of all), similar ones and a draw of the others.

SMILES	MrgX1 antagonist	RGS4 block	RGS4 pot	MrgX1 allo act	MrgX1 agonist	PHOSPHO1 inh	RGS4 inh valid	RGS4 uninduced	RGS4 inh ctr2
Nc1nc(Nc2ccccc2)sc1C(=O)c1ccccc1	i	12.6*	i	i	i	17.7	23.0%*	37.5%*	i
COc1cccc(NC(=O)c2ccc3c(O)c(S(=O)(=O)c4ccccc4)c(=O)[nH]c3c2)c1	i	i	i	i	i	37.5	·	·	·
COCCn1c(SCC(=O)NC(C)c2ccc(F)cc2)nc2ccccc21 (stereo not drawn)	i	i	i	i	i	15.0	·	·	·
CC1CC(C)CN(CCCNS(=O)(=O)c2ccc3c(c2)oc(=O)n3C)C1 (stereo not drawn)	i	i	i	i	i	51.4	·	·	·
N=c1c(S(=O)(=O)c2ccc(Cl)cc2)cc2c(=O)n3ccccc3nc2n1Cc1ccco1	i	i	i	i	i	8.1	·	·	·
CC1CC(NC(=O)c2c(O)nc3sccn3c2=O)CC(C)(C)C1 (stereo not drawn)	i	13.7*	i	i	i	·	22.0%*	48.5%*	i
CCCn1c2ccccc2c2nnc(SCCN3CCOCC3)nc21	i	i	i	i	i	·	·	·	·
COCCNC(=O)c1ccc(CN2CCC(Cc3ccccc3)CC2)cc1	i	i	i	i	i	34.0	·	·	·
O=C(NCCCNCc1ccccc1)/C(=N\O)c1ccccc1	i	·	·	i	i	4.9	·	·	·
N#C/C(=C\c1ccc(Cl)cc1)C(=O)Nc1cccnc1	i	i	i	i	i	31.5	·	·	·
O[C@@H](c1cc(C(F)(F)F)nc2c(C(F)(F)F)cccc12)[C@H]1CCCCN1	i	5.71*	i	i	i	·	26.5%*	i	46.0%*
C#CCOc1ccc(/C=C2/C(=O)NN(c3ccc(F)cc3)C2=O)cc1OC	i	i	i	i	i	14.1	·	30.0%*	i
Cc1ccc2c(CC(=O)NCCc3ccc(S(N)(=O)=O)cc3)coc2c1	i	i	i	i	i	0.1	·	·	·
O=C(Nc1nc(-c2ccc(-c3ccccc3)cc2)cs1)C1=COCCO1	i	i	i	i	i	-2.4	·	i	i
COc1ccc(-c2nnn(CC(=O)N3CCOCC3)n2)cc1	i	i	i	i	i	-15.8	·	·	·
CCOCCn1c(N2CCCC2)nc2c1c(=O)[nH]c(=O)n2C	i	i	i	i	i	19.3	·	·	·
COc1ccc(C(=O)c2sc(Nc3ccccc3)nc2N)cc1	i	i	i	i	i	24.1	i	i	i
CC(=O)N1N=C(c2c(-c3ccccc3)c3cc(C)ccc3[nH]c2=O)CC1c1ccco1 (stereo not drawn)	i	i	i	i	i	-1.5	·	i	i
O=S1(=O)N=C(N2CCCc3ccccc32)c2ccccc21	i	i	i	i	i	44.7	·	·	·
O=[N+]([O-])c1ccc(O)c(/C=N/NC(=S)Nc2ccc(Cl)cc2Cl)c1	i	13.9*	i	i	i	32.2	18.0%*	i	i
CCOc1ccc(N(CC(=O)Nc2cc(C)ccc2C)S(=O)(=O)c2c(C)[nH]c(=O)[nH]c2=O)cc1	i	i	i	i	i	22.5	·	·	·
Nc1cccc2c1C(=O)N(CC(=O)NC13CC4CC(CC(C4)C1)C3)C2=O	i	i	i	i	i	42.4	·	·	·
O=C(CN1C(=O)S/C(=C\C=C\c2ccccc2)C1=O)Nc1ccc(O)cc1	i	i	i	i	i	1.5	i	i	7.5%*
O=C(O)CC1(CC(=O)Nc2ccc(F)c(Cl)c2)CCCCC1	i	i	i	i	i	34.2	·	·	·
N#CCSc1ncnc2ccccc12	i	i	i	i	i	12.7	·	·	·
SMILES	MrgX1 antagonist	RGS4 block	RGS4 pot	MrgX1 allo act	MrgX1 agonist	PHOSPHO1 inh	RGS4 inh valid	RGS4 uninduced	RGS4 inh ctr2
COCCn1c(=N)c(S(=O)(=O)c2ccc(F)cc2)cc2c(=O)n3ccccc3nc21	i	i	i	i	i	19.9	·	·	·
CCCCC1=CC2=C(c3ccco3)C(=O)C(C)(OC(=O)c3ccc(OC)cc3)C(=O)C2=CN1CCN1CCOCC1 (stereo not drawn)	i	i	i	i	i	35.3	i	i	i
Cc1[nH]c2ccccc2c1C(=O)CN1C(=O)NC(C)(c2ccc(Cl)cc2Cl)C1=O (stereo not drawn)	i	10.2*	i	i	i	-6.2	30.0%*	i	56.5%*
CCCCNC(=S)N(CCO)Cc1cc2cc3c(cc2[nH]c1=O)OCCO3	i	i	i	i	i	13.8	i	i	i
CN(CC(=O)Nc1cccc(F)c1)C(=O)c1ccccc1Cc1ccccc1	i	i	i	i	i	·	·	·	·
CC(=O)N1CC(=O)N=C1SCC(=O)Nc1nc(-c2ccccc2)c(-c2ccccc2)s1	i	8.68*	i	i	i	-5.1	29.0%*	i	i
COc1ccc(C2(O)CC3CCC(C2)N3c2cc(C)nc(-c3ccccc3)n2)cc1 (stereo not drawn)	i	i	i	i	i	15.9	·	·	·
O=C1c2ccccc2NC(c2ccc(-c3cccc([N+](=O)[O-])c3)o2)N1O (stereo not drawn)	i	i	i	i	i	-1.0	·	i	i
CCOC(=O)c1c(-c2ccccc2)csc1NC(=S)NC	i	i	i	i	i	-22.7	·	·	·
